Reference: ChEMBL document CHEMBL1155547, “New aminopropandiol derivatives as orally available and short-acting calcium-sensing receptor antagonists” (Bioorg Med Chem Lett, 2010)
Activity calls are given as the source filed them. No cut-off for these calls is given here.

How the values were obtained:
[1] = molecular target: T1, Extracellular calcium-sensing receptor (Homo sapiens, UniProt P41180); experiment: Antagonist activity at human CaSR expressed in rat PC12 cells transfected with zif promoter/luciferase by reporter gene assay; format: functional, cell-based, PC-12
T1 sequence (P41180 whole entry): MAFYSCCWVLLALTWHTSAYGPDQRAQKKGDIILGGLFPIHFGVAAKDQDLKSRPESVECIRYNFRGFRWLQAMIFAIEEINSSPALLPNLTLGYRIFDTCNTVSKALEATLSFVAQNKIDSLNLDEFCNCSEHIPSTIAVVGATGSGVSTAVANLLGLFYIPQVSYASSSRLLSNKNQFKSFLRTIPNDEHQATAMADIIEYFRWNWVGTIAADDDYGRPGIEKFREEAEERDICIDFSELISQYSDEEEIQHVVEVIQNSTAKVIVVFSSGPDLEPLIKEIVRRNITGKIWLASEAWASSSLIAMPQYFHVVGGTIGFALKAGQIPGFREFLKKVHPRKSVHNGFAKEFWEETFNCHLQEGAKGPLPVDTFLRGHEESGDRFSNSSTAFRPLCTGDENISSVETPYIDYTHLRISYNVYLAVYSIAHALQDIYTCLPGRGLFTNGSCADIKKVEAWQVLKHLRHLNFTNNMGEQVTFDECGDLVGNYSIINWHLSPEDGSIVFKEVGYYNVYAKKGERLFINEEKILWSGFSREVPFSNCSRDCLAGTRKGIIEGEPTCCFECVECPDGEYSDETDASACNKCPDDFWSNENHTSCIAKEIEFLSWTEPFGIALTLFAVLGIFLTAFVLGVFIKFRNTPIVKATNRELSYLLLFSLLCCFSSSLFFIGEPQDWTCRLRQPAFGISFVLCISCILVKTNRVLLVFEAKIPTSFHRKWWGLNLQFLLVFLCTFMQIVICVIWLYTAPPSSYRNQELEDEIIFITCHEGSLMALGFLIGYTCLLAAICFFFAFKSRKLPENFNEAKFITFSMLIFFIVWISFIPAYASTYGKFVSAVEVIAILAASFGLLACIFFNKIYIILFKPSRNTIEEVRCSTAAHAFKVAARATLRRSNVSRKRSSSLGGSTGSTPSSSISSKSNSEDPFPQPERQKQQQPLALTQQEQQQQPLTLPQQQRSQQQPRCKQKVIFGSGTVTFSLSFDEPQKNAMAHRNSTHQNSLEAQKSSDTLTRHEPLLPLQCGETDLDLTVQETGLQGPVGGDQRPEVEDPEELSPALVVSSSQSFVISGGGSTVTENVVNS
Method in brief: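 Human CaSR antagonism measured by luciferase reporter gene assay in PC12h cells transfected with zif promoter/luciferase and hCaSR plasmids. IC50 values are means of two or more experiments.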

Rattus norvegicus [2] = experiment: Increase of serum PTH (1-34) level in Sprague-Dawley rat at 100 mg/kg, po after 30 and 60 mins by ELISA relative to NPS 2143; format: functional
Method in brief: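 Sprague–Dawley rats (n = 5) were dosed orally at 100 mg/kg. Serum PTH 1–34 rise over basal at 30 and 60 min was measured by rat PTH 1–34 ELISA. The rise was scored against a reference calcilytic given at 100 mg/kg po: ++ >80%, + 50–80%, N.E. <50% of the reference increase.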

Rattus norvegicus [3] = experiment: Increase of serum PTH (1-34) level in Sprague-Dawley rat at 100 mg/kg, po after 30 and 60 mins by ELISA; format: functional
Method in brief: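 Sprague–Dawley rats (n = 5) were dosed orally at 100 mg/kg. Endogenous PTH 1–34 was measured by rat PTH 1–34 ELISA. The value is the increase over basal level at 30 min and 60 min after dosing.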

[4] = Cmax in rat at 10 mg/kg, po; format: ADME, organism-based; design: dose 10 mg/kg, route oral; conditions: in vivo
[5] = Tmax in rat at 10 mg/kg, po; format: ADME, organism-based; design: dose 10 mg/kg, route oral; conditions: in vivo
[6] = Half life in rat at 10 mg/kg, po; format: ADME, organism-based; design: dose 10 mg/kg, route oral; conditions: in vivo
Rattus norvegicus [7] = experiment: Increase of plasma PTH (1-84) level in Sprague-Dawley rat at 10 mg/kg, po after 30 mins by ELISA
Cytochrome P450 2D6 = Cytochrome P450 2D6 (Homo sapiens, UniProt P10635); experiment: Inhibition of CYP2D6; format: ADME
Rattus norvegicus [8] = experiment: Increase of plasma PTH (1-84) level in Sprague-Dawley rat at 10 mg/kg, po after 2 hrs by ELISA
[9] = Bioavailability in rat at 10 mg/kg, po; format: ADME, organism-based; conditions: in vivo

Cytochrome P450 2D6, sequence (P10635 whole entry): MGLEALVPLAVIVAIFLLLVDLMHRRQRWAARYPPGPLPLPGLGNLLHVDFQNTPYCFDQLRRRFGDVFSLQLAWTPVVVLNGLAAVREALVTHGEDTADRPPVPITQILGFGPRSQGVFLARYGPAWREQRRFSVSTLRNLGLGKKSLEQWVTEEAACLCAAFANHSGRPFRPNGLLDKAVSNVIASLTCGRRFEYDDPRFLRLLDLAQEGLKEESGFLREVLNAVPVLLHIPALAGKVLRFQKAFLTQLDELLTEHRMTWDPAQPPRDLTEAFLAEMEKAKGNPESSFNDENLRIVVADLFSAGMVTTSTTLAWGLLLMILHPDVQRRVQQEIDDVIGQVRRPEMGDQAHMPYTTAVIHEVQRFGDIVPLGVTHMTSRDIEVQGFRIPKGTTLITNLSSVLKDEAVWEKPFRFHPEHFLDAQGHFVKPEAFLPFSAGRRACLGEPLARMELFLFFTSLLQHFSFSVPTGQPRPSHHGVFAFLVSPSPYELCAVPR

Row | SMILES | IC50 [1] | other results
1 | CCCCC(OC[C@H](O)CNC(C)(C)Cc1ccc2ccccc2c1)c1ccccc1 (some centres not stated) | 170 nM | –
2 | Cc1ccc(C(C)OC[C@H](O)CNC(C)(C)Cc2ccc3ccccc3c2)cc1 (some centres not stated) | 140 nM | Activity (Rattus norvegicus [2]): <50%
3 | C=CC(OC[C@H](O)CNC(C)(C)Cc1ccc2ccccc2c1)c1ccccc1 (some centres not stated) | 210 nM | –
4 | COc1ccccc1C(OC[C@H](O)CNC(C)(C)Cc1ccc2ccccc2c1)C1CC1 (some centres not stated) | – | Activity (Rattus norvegicus [2]): >80%
5 | CC(C)C(OC[C@H](O)CNC(C)(C)Cc1ccc2ccccc2c1)c1ccccc1 (some centres not stated) | 200 nM | –
6 | CC(C)(Cc1ccc2ccccc2c1)NC[C@@H](O)COC(c1ccccc1)C1CCCC1 (some centres not stated) | 200 nM | –
7 | CC(C)(Cc1ccc2ccccc2c1)NC[C@@H](O)COC(c1ccccc1)c1ccccc1 | 730 nM | –
8 | CC(C)(Cc1ccc2ccccc2c1)NC[C@@H](O)COc1cccc(Cl)c1C#N | 26 nM | Activity (Rattus norvegicus [3]): 10 pg/mL
9 | CC(OC[C@H](O)CNC(C)(C)Cc1ccc2ccccc2c1)c1ccccc1[N+](=O)[O-] (some centres not stated) | 540 nM | Activity (Rattus norvegicus [2]): <50%
10 | CCC(OC[C@H](O)CNC(C)(C)Cc1ccc2ccccc2c1)c1ccccc1 (some centres not stated) | 92 nM | –
11 | CC(Cc1ccccc1)OC[C@H](O)CNC(C)(C)Cc1ccc2ccccc2c1 (some centres not stated) | 440 nM | –
12 | CC(C)(Cc1ccc2ccccc2c1)NC[C@@H](O)COC(=O)c1ccccc1 | > 30000 nM | –
13 | CC(C)(Cc1ccc2ccccc2c1)NC[C@@H](O)COC(c1ccccc1)C1CCC1 (some centres not stated) | 74 nM | –
14 | CC(OC[C@H](O)CNC(C)(C)Cc1ccc2ccccc2c1)c1cccc2ccccc12 (some centres not stated) | 360 nM | –
15 | Cc1ccccc1[C@@H](OC[C@H](O)CNC(C)(C)Cc1ccc2ccccc2c1)C1CC1 | 83 nM | –
16 | CC(OC[C@H](O)CNC(C)(C)Cc1ccc2ccccc2c1)c1ccc2ccccc2c1 (some centres not stated) | 550 nM | –
17 | CC(C)(Cc1ccc2ccccc2c1)NC[C@@H](O)COC(c1ccccc1)C(C)(C)C (some centres not stated) | 570 nM | –
18 | Cc1cccc(C(C)OC[C@H](O)CNC(C)(C)Cc2ccc3ccccc3c2)c1 (some centres not stated) | 170 nM | Activity (Rattus norvegicus [2]): 50%

Row | SMILES | IC50 [1] | other results
19 | COc1ccccc1C(C)OC[C@H](O)CNC(C)(C)Cc1ccc2ccccc2c1 (some centres not stated) | 120 nM | Activity (Rattus norvegicus [2]): >80%
20 | Cc1ccccc1[C@H](OC[C@H](O)CNC(C)(C)Cc1ccc2ccccc2c1)C1CC1 | 23 nM | Cmax [4]: 300 nM; Tmax [5]: 1 h; half-life [6]: 2 h; Activity (Rattus norvegicus [7]): Active; IC50 (Cytochrome P450 2D6): 500 nM; Activity (Rattus norvegicus [8]): inactive; bioavailability [9]: 13%
21 | CC(CCOC[C@H](O)CNC(C)(C)Cc1ccc2ccccc2c1)c1ccccc1 (some centres not stated) | 300 nM | –
22 | Cc1ccccc1[C@H](OC[C@@H](O)CNC(C)(C)Cc1ccc2ccccc2c1)C1CC1 | 310 nM | –
23 | CC(OC[C@H](O)CNC(C)(C)Cc1ccc2ccccc2c1)c1cccc(Cl)c1 (some centres not stated) | 220 nM | Activity (Rattus norvegicus [2]): <50%
24 | CC(OC[C@H](O)CNC(C)(C)Cc1ccc2ccccc2c1)c1ccccc1 (some centres not stated) | 220 nM | –
25 | Cc1ccccc1C(OC[C@H](O)CNC(C)(C)Cc1ccc2ccccc2c1)C1CC1 (some centres not stated) | 37 nM | Activity (Rattus norvegicus [2]): >80%
26 | Cc1ccccc1[C@@H](OC[C@@H](O)CNC(C)(C)Cc1ccc2ccccc2c1)C1CC1 | 760 nM | –
27 | CC(OC[C@H](O)CNC(C)(C)Cc1ccc2ccccc2c1)c1ccccc1Cl (some centres not stated) | 140 nM | Activity (Rattus norvegicus [2]): <50%
28 | CC(OC[C@H](O)CNC(C)(C)Cc1ccc2ccccc2c1)c1ccccn1 (some centres not stated) | 420 nM | –
29 | CC(COC[C@H](O)CNC(C)(C)Cc1ccc2ccccc2c1)c1ccccc1 (some centres not stated) | 810 nM | –
30 | CC(C)(Cc1ccc2ccccc2c1)NC[C@@H](O)COC(c1ccccc1)C1CC1 (some centres not stated) | 70 nM | –
31 | CC(OC[C@H](O)CNC(C)(C)Cc1ccc2ccccc2c1)c1ccccc1C#N (some centres not stated) | 160 nM | Activity (Rattus norvegicus [2]): 50%
32 | CC(C)(Cc1ccc2ccccc2c1)NC[C@@H](O)COC(c1ccccc1)C1CCCCC1 (some centres not stated) | 610 nM | –
33 | CCCC(OC[C@H](O)CNC(C)(C)Cc1ccc2ccccc2c1)c1ccccc1 (some centres not stated) | 150 nM | –
34 | CC(C)(Cc1ccc2ccccc2c1)NC[C@@H](O)COC(C)(C)c1ccccc1 | 2240 nM | –
35 | Cc1ccccc1C(C)OC[C@H](O)CNC(C)(C)Cc1ccc2ccccc2c1 (some centres not stated) | 200 nM | Activity (Rattus norvegicus [2]): >80%
